From ChEMBL document CHEMBL3992537, “Design, Synthesis, and Biological Evaluation of Small, High-Affinity Siglec-7 Ligands: Toward Novel Inhibitors of Cancer Immune Evasion” (J Med Chem, 2017)
The source made the active and inactive calls. No cut-off for these calls is given here.

Columns and labels:
[1] = molecular target: T1, Sialic acid-binding Ig-like lectin 7 (Homo sapiens, UniProt Q9Y286); experiment: Binding affinity to human IgG1-fused Siglec-7-Fc measured after 2.5 hrs by ELISA
In short: (§1)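 Streptavidin-coated plates carry 4 μg/mL biotinylated 6′sialyl-N-acetyllactosamine-polyacrylamide and are BSA-blocked. Ligand 10-fold dilutions (1 mM to 1 × 10⁻⁵ mM, PBS) and hSiglec7-Fc precomplexed with AP anti-human IgG are added for 2.5 h at 37 °C. Plates are developed with p-nitrophenyl phosphate (pH 9.8) and read at 405 nm for IC50. 3′- and 6′-sialyllactose serve as references for relative potency.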

[2] = molecular target: T1, Sialic acid-binding Ig-like lectin 7; experiment: Binding affinity to human IgG1-fused Siglec-7-Fc
In short: (§2)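 Siglec-7-Fc (human IgG1 fusion), 0.2 μg/mL, premixed 10 min at RT in PBS with inhibitor dilution series. The mix is then added to pelleted freshly isolated human RBCs (0.1% suspension) for 20 min on ice. Bound Fc is detected with biotin goat anti-human Fc (10 μg/mL) and streptavidin-PE, then formaldehyde-fixed and read by flow cytometry. % inhibition is from MFI, with unstained RBCs as 100% and no inhibitor as 0%. IC50 derived.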

[3] = molecular target: T1, Sialic acid-binding Ig-like lectin 7; experiment: Binding affinity to human IgG1-fused Siglec-7-Fc assessed as inhibition of Siglec-7-Fc binding to RBC preincubated for 10 mins followed by RBC addition measured after 20 mins by FACS analysis relative to sodium (4S,5R,6R)-5-acetamido-4-hydroxy-2-methoxy-6-((1R,2R)-1,2,3 trihydroxypropyl)tetrahydro-2H-pyran-2-carboxylate
In short: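 RBC flow-cytometry competition as above: Siglec-7-Fc 0.2 μg/mL with ligand 10 min at RT, then RBCs 20 min on ice, detected by anti-Fc-biotin/streptavidin-PE MFI. The reference ligand α-Me Neu5Ac is run in the same test. Relative inhibitory potency is calculated intra-test against it to offset inter-test variation from fresh RBCs.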

[4] = molecular target: T1, Sialic acid-binding Ig-like lectin 7; experiment: Binding affinity to human IgG1-fused Siglec-7-Fc assessed as inhibition of Siglec-7-Fc binding to RBC preincubated for 10 mins followed by RBC addition measured after 20 mins by FACS analysis; in short: as §2
[5] = molecular target: T1, Sialic acid-binding Ig-like lectin 7; experiment: Binding affinity to human IgG1-fused Siglec-7-Fc measured after 2.5 hrs by ELISA relative to 3'sialyllactose; in short: as §1
[6] = molecular target: T1, Sialic acid-binding Ig-like lectin 7; experiment: Ratio of 3'sialyllactose Kd to relative inhibitory potency of test compound for human IgG1-fused Siglec-7-Fc by ELISA
In short: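 The Kd value is extrapolated by dividing the known Kd of 3′sialyllactose by the ELISA relative inhibitory potency. The ELISA uses plate-bound 6′sialyl-LacNAc-polyacrylamide with AP-precomplexed Siglec-7-Fc, 2.5 h at 37 °C, read at 405 nm.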

[7] = molecular target: Sialic acid-binding Ig-like lectin 9 (Homo sapiens) (UniProt Q9Y336); experiment: Binding affinity to human IgG1-fused Siglec-9-Fc assessed as inhibition of Siglec-9-Fc binding to K562 cells preincubated for 10 mins followed by K562 cell addition measured after 20 mins by FACS analysis
Sequence of Sialic acid-binding Ig-like lectin 9 (Homo sapiens) (Q9Y336 whole entry, the tested form may be a part): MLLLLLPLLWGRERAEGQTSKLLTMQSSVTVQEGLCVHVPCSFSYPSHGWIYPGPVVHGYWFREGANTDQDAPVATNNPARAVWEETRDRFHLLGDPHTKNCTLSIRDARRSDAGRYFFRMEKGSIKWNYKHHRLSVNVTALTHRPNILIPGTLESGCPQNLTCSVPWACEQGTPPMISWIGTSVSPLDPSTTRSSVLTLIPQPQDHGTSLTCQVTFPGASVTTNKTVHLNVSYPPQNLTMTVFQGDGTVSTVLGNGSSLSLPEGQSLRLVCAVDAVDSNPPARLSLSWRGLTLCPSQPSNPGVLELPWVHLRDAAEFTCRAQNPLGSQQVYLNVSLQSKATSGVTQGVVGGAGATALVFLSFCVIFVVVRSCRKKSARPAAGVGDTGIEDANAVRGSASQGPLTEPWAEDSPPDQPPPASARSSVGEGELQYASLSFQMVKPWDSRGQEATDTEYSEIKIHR
In short: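 Human IgG1-fused Siglec-9-Fc is preincubated with inhibitor dilutions, then co-incubated with K562 cells instead of RBCs. Later steps follow the RBC assay: anti-Fc-biotin and streptavidin-PE detection, fixation, and flow cytometry. Inhibition is calculated from MFI as for RBCs. At least three independent experiments.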

[8] = Cytotoxicity against human NK cells assessed as viable cells up to 10 mM; format: cell-based; conditions: nk cell
In short: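 Human NK cells are isolated by negative selection from PBMCs and prestimulated 24 h with 100 IU/mL IL-2. They are then incubated 24 h with the Siglec-7 inhibitor at concentrations up to 10 mM. Viability is assessed by live–dead staining and flow cytometry.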

K562 = experiment: Cytotoxicity against human K562 cells assessed as viable cells; format: cell-based
[9] = Cytotoxicity against human MEL1106 cells assessed as viable cells; format: cell-based

T1 sequence (Q9Y286 whole entry, the tested form may be a part): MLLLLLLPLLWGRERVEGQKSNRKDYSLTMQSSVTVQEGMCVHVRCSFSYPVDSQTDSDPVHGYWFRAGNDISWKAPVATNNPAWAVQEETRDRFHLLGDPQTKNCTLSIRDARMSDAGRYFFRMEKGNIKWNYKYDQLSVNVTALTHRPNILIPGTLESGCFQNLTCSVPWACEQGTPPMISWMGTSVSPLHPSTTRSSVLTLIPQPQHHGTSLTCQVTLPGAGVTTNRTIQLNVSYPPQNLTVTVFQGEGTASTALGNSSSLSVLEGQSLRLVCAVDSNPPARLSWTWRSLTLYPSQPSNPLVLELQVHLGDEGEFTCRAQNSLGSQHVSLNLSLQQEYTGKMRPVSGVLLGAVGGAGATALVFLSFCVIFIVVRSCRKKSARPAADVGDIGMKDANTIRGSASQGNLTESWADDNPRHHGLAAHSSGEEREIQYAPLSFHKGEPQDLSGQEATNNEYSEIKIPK

| Compound | fold change (FC) [3] | also measured |
| --- | --- | --- |
| CC(=O)N[C@H]1[C@H]([C@H](O)[C@H](O)CO)O[C@@](O[C@H]2[C@@H](O)[C@@H](CO)O[C@@H](O[C@H]3[C@H](O)[C@@H](O)[C@H](O)O[C@@H]3CO)[C@@H]2O)(C(=O)O)C[C@@H]1O | – | IC50 [1]: 36900 µM; Kd [2]: 680 µM |
| CC(=O)N[C@H]1[C@H]([C@H](O)[C@H](O)CNS(=O)(=O)c2ccccc2)O[C@@](OCCCn2cc(-c3ccc(-c4ccccc4)cc3)nn2)(C(=O)O)C[C@@H]1O | 0.49 | – |
| CC(=O)N[C@H]1[C@H]([C@H](O)[C@H](O)CNS(=O)(=O)C(F)(F)F)O[C@@](OCCCn2cc(-c3ccc(-c4ccccc4)cc3)nn2)(C(=O)O)C[C@@H]1O | 0.41 | – |
| CCS(=O)(=O)NC[C@@H](O)[C@@H](O)[C@@H]1O[C@@](OCCCn2cc(-c3ccc(-c4ccccc4)cc3)nn2)(C(=O)O)C[C@H](O)[C@H]1NC(C)=O | 5210 | IC50 [4]: 1.6 µM; IC50 [1]: 230 µM; fold change (FC) [5]: 161; Ratio [6]: 4.2 |
| CC(=O)N[C@H]1[C@H]([C@H](O)[C@@H](C)O)O[C@@](OCCCn2cc(-c3ccc(-c4ccccc4)cc3)nn2)(C(=O)O)C[C@@H]1O | 0.15 | – |
| COC1(C(=O)O)C[C@H](O)[C@@H](NC(C)=O)[C@H]([C@H](O)[C@H](O)CNC(=O)C(N)=O)O1 (some centres undefined) | 4.1 | – |
| CCCS(=O)(=O)NC[C@@H](O)[C@@H](O)[C@@H]1O[C@@](OCCCn2cc(-c3ccc(-c4ccccc4)cc3)nn2)(C(=O)O)C[C@H](O)[C@H]1NC(C)=O | 0.33 | – |
| CC(=O)N[C@H]1[C@H]([C@H](O)[C@H](O)CNS(=O)(=O)Cc2ccccc2)O[C@@](OCCCn2cc(-c3ccc(-c4ccccc4)cc3)nn2)(C(=O)O)C[C@@H]1O | 0.17 | – |
| COC1(C(=O)O)C[C@H](O)[C@@H](NC(C)=O)[C@H]([C@H](O)[C@H](O)CNC(=O)c2ccc(-c3ccccc3)cc2)O1 (some centres undefined) | < 1.5 | – |
| CC(=O)N[C@H]1[C@H]([C@H](O)[C@H](O)CO)O[C@@](OC[C@H]2O[C@@H](O[C@H]3[C@H](O)[C@@H](O)[C@H](O)O[C@@H]3CO)[C@H](O)[C@@H](O)[C@H]2O)(C(=O)O)C[C@@H]1O | – | IC50 [1]: 25600 µM; fold change (FC) [5]: 1.4; Kd [2]: 240 µM |
| CCCCS(=O)(=O)NC[C@@H](O)[C@@H](O)[C@@H]1O[C@@](OCCCn2cc(-c3ccc(-c4ccccc4)cc3)nn2)(C(=O)O)C[C@H](O)[C@H]1NC(C)=O | 0.16 | – |
| CC(=O)N[C@H]1[C@H]([C@H](O)[C@H](O)CS)O[C@@](OCCCn2cc(-c3ccc(-c4ccccc4)cc3)nn2)(C(=O)O)C[C@@H]1O | 0.52 | – |
| CC(=O)N[C@H]1[C@H]([C@H](O)[C@H](O)CNC(=O)C(=O)Nc2ccccc2)O[C@@](OCCCn2cc(-c3ccc(-c4ccccc4)cc3)nn2)(C(=O)O)C[C@@H]1O | 6.8 | – |
| CC(=O)N[C@H]1[C@H]([C@H](O)[C@H](O)CNS(=O)(=O)NC(=O)OCc2ccccc2)O[C@@](OCCCn2cc(-c3ccc(-c4ccccc4)cc3)nn2)(C(=O)O)C[C@@H]1O | 0.27 | – |
| CC(=O)N[C@H]1[C@H]([C@H](O)[C@H](O)CO)O[C@@](OCCCn2cc(-c3ccc(-c4ccccc4)cc3)nn2)(C(=O)O)C[C@@H]1O | 152 | IC50 [4]: 53 µM |
| CC(=O)N[C@H]1[C@H]([C@H](O)[C@H](O)CNS(C)(=O)=O)O[C@@](OCCCn2cc(-c3ccc(-c4ccccc4)cc3)nn2)(C(=O)[O-])C[C@@H]1O.[Na+] | 3120 | IC50 [4]: 2.6 µM; inhibition [7]: Active; IC50 [1]: 260 µM; fold change (FC) [5]: 141; Activity [8]: Non-Toxic; Activity (K562): Non-Toxic; Ratio [6]: 4.8; Activity [9]: Non-Toxic |
| COC1(C(=O)O)C[C@H](O)[C@@H](NC(C)=O)[C@H]([C@H](O)[C@H](O)CNC(=O)Nc2ccccc2)O1 (some centres undefined) | < 1 | – |
| CC(=O)N[C@H]1[C@H]([C@H](O)[C@H](O)CNS(=O)(=O)O)O[C@@](OCCCn2cc(-c3ccc(-c4ccccc4)cc3)nn2)(C(=O)O)C[C@@H]1O | 33 | – |
| COC1(C(=O)O)C[C@H](O)[C@@H](NC(C)=O)[C@H]([C@H](O)[C@H](O)CO)O1 (some centres undefined) | – | IC50 [4]: 8070 µM |
| COC1(C(=O)O)C[C@H](O)[C@@H](NC(C)=O)[C@H]([C@H](O)[C@H](O)CNC(=O)Cc2ccc(-c3ccccc3)cc2)O1 (some centres undefined) | 4.5 | – |
| CC(=O)N[C@H]1[C@H]([C@H](O)[C@H](O)CNCc2ccccc2)O[C@@](OCCCn2cc(-c3ccc(-c4ccccc4)cc3)nn2)(C(=O)O)C[C@@H]1O | < 0.5 | – |
| CC(=O)N[C@H]1[C@H]([C@H](O)[C@H](O)CNS(=O)(=O)NS(N)(=O)=O)O[C@@](OCCCn2cc(-c3ccc(-c4ccccc4)cc3)nn2)(C(=O)O)C[C@@H]1O | 1 | – |
| CC(=O)N[C@H]1[C@H]([C@H](O)[C@H](O)CNC(=O)C(N)=O)O[C@@](OCCCn2cc(-c3ccc(-c4ccccc4)cc3)nn2)(C(=O)O)C[C@@H]1O | 3.5 | – |
| CC(=O)N[C@H]1[C@H]([C@H](O)[C@H](O)CNS(=O)(=O)c2cccc3c(N(C)C)cccc23)O[C@@](OCCCn2cc(-c3ccc(-c4ccccc4)cc3)nn2)(C(=O)O)C[C@@H]1O | 0.09 | – |

Continued, in another order:

| fold change (FC) [3] | Compound | also measured |
| --- | --- | --- |
| 8.2 | COC1(C(=O)O)C[C@H](O)[C@@H](NC(C)=O)[C@H]([C@H](O)[C@H](O)CNC(=O)Cc2ccc3ccccc3c2)O1 (some centres undefined) | – |
| 0.24 | CC(=O)N[C@H]1[C@H]([C@H](O)[C@H](O)CN)O[C@@](OCCCn2cc(-c3ccc(-c4ccccc4)cc3)nn2)(C(=O)O)C[C@@H]1O | – |
| < 1.5 | COC1(C(=O)O)C[C@H](O)[C@@H](NC(C)=O)[C@H]([C@H](O)[C@H](O)CNC(=O)CC23CC4CC(CC(C4)C2)C3)O1 (some centres undefined) | – |
| 58 | COC1(C(=O)O)C[C@H](O)[C@@H](NC(C)=O)[C@H]([C@H](O)[C@H](O)CNC(=O)C(=O)Nc2ccccc2)O1 (some centres undefined) | – |
| < 1.5 | COC1(C(=O)O)C[C@H](O)[C@@H](NC(C)=O)[C@H]([C@H](O)[C@H](O)CNC(=O)CC2CCCCC2)O1 (some centres undefined) | – |
| 0.45 | CC(=O)N[C@H]1[C@H]([C@H](O)[C@H](O)CNS(N)(=O)=O)O[C@@](OCCCn2cc(-c3ccc(-c4ccccc4)cc3)nn2)(C(=O)O)C[C@@H]1O | – |
| < 0.5 | CCCNC[C@@H](O)[C@@H](O)[C@@H]1O[C@@](OCCCn2cc(-c3ccc(-c4ccccc4)cc3)nn2)(C(=O)O)C[C@H](O)[C@H]1NC(C)=O | – |
| < 1.5 | COC1(C(=O)O)C[C@H](O)[C@@H](NC(C)=O)[C@H]([C@H](O)[C@H](O)CNC(=O)c2ccccc2)O1 (some centres undefined) | – |
| < 1.5 | COC1(C(=O)O)C[C@H](O)[C@@H](NC(C)=O)[C@H]([C@H](O)[C@H](O)CNC(=O)Cc2cccc3ccccc23)O1 (some centres undefined) | – |
| 0.28 | CC(=O)N[C@H]1[C@H]([C@H](O)[C@H](O)CNc2c(O)c(=O)c2=O)O[C@@](OCCCn2cc(-c3ccc(-c4ccccc4)cc3)nn2)(C(=O)O)C[C@@H]1O | – |
| 0.73 | CC(=O)NC[C@@H](O)[C@@H](O)[C@@H]1O[C@@](OCCCn2cc(-c3ccc(-c4ccccc4)cc3)nn2)(C(=O)O)C[C@H](O)[C@H]1NC(C)=O | – |
| 3.6 | CC(=O)N[C@H]1[C@H]([C@H](O)[C@H](O)CNC(=O)C(=O)O)O[C@@](OCCCn2cc(-c3ccc(-c4ccccc4)cc3)nn2)(C(=O)O)C[C@@H]1O | – |
| 10 | COC1(C(=O)O)C[C@H](O)[C@@H](NC(C)=O)[C@H]([C@H](O)[C@H](O)CNC(=O)Cc2ccccc2)O1 (some centres undefined) | – |
| 0.6 | CC(=O)N[C@H]1[C@H]([C@H](O)[C@H](O)CNC(=O)Cc2ccccc2)O[C@@](OCCCn2cc(-c3ccc(-c4ccccc4)cc3)nn2)(C(=O)O)C[C@@H]1O | – |
